Data from ChEMBL document CHEMBL1134845, “Syntheses and biological activities of a novel group of steroidal derived inhibitors for human Cdc25A protein phosphatase” (J Med Chem, 2001).
One block for each molecule: values may come before it.

Tests used:
NCI-H23 = experiment: Growth inhibitory activity was determined against NCI-H23 cancer cell line of non-small cell lung cancer; assay type: functional, Homo sapiens; conditions: Homo sapiens, NCI-H23
Procedure, shortened: (§1)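 NCI 60 human tumour cell line screen run at the National Cancer Institute. Cell growth and viability read with the protein stain sulforhodamine B, which binds basic amino acids of cells left attached after washing. […] MG MID is the mean GI50 calculated over all panels.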

LOX IMVI = experiment: Growth inhibitory activity was determined against LOX IMVI cancer cell line of melanoma; assay type: functional, Homo sapiens; conditions: Homo sapiens, LOX IMVI; procedure, shortened: as §1
PC-3 = experiment: Growth inhibitory activity was determined against PC-3 cancer cell line of Prostate cancer; assay type: functional; conditions: Homo sapiens; procedure, shortened: as §1
HCC 2998 = experiment: Growth inhibitory activity was determined against HCC2998 cancer cell line colon cancer; assay type: functional, Homo sapiens; conditions: Homo sapiens, HCC 2998; procedure, shortened: as §1
HT-29 [1] = experiment: Inhibition of colon cancer in HT-29 cancer cell lines; assay type: functional; conditions: Homo sapiens
Procedure, shortened: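 Soft agar clonogenic assay of anchorage-independent growth, using HT-29 colon and A549 lung adenocarcinoma cells. The value is the compound concentration that cut colony number to 50% of control.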

SN12C [2] = experiment: Growth inhibitory activity was determined against SN12C cancer cell line of Renal cancer; assay type: functional; conditions: Homo sapiens; procedure, shortened: as §1
OVCAR-8 [3] = experiment: Growth inhibitory activity was determined against OVCAR-8 cancer cell line of Ovarian cancer; assay type: functional; conditions: Homo sapiens; procedure, shortened: as §1
NCI-H522 = experiment: Growth inhibitory activity was determined against NCI-H522 cancer cell line of non-small cell lung cancer; assay type: functional; conditions: Homo sapiens; procedure, shortened: as §1
SK-MEL-5 = experiment: Growth inhibitory activity was determined against SK-MEL-5 cancer cell line of melanoma; assay type: functional, Homo sapiens; conditions: Homo sapiens, SK-MEL-5; procedure, shortened: as §1
T47D = experiment: Growth inhibitory activity was determined against T-47D cancer cell line of Breast cancer; assay type: functional, Homo sapiens; conditions: Homo sapiens, T47D; procedure, shortened: as §1
COLO 205 = experiment: Growth inhibitory activity was determined against COLO 205 cancer cell line colon cancer; assay type: functional, Homo sapiens; conditions: Homo sapiens, COLO 205; procedure, shortened: as §1
OVCAR-3 [4] = experiment: Growth inhibitory activity was determined against OVCAR-3 cancer cell line of Ovarian cancer; assay type: functional; conditions: Homo sapiens; procedure, shortened: as §1
786-0 [5] = experiment: Growth inhibitory activity was determined against 786-0 cancer cell line of Renal cancer; assay type: functional; conditions: Homo sapiens; procedure, shortened: as §1
SF-539 = experiment: Growth inhibitory activity was determined against SF-539 cancer cell line of CNS cancer; assay type: functional; conditions: Homo sapiens; procedure, shortened: as §1
U-251 = experiment: Growth inhibitory activity was determined against U-251 cancer cell line of CNS cancer; assay type: functional; conditions: Homo sapiens; procedure, shortened: as §1
UO-31 [6] = experiment: Growth inhibitory activity was determined against UO-31 cancer cell line of Renal cancer; assay type: functional; conditions: Homo sapiens; procedure, shortened: as §1
BT-549 (Homo sapiens) = experiment: Growth inhibitory activity was determined against BT-549 cancer cell line of Breast cancer; conditions: Homo sapiens, BT-549
A549 = experiment: Growth inhibitory activity was determined against A549/ATCC cancer cell line of non-small cell lung cancer; assay type: functional, Homo sapiens; conditions: Homo sapiens, A549; procedure, shortened: as §1
SF-268 = experiment: Growth inhibitory activity was determined against SF-268 cancer cell line of CNS cancer; assay type: functional; conditions: Homo sapiens; procedure, shortened: as §1
786-0 [7] = experiment: Growth inhibitory activity was determined against 786-0 cancer cell line of renal cancer; assay type: functional; conditions: Homo sapiens; procedure, shortened: as §1
HT-29 [8] = experiment: Growth inhibitory activity was determined against HT-29 cancer cell line colon cancer; assay type: functional, Homo sapiens; conditions: Homo sapiens, HT-29; procedure, shortened: as §1
UO-31 [9] = experiment: Growth inhibitory activity was determined against UO-31 cancer cell line of renal cancer; assay type: functional; conditions: Homo sapiens; procedure, shortened: as §1
OVCAR-3 [10] = experiment: Growth inhibitory activity was determined against OVCAR-3 cancer cell lines of Ovarian cancer; assay type: functional; conditions: Homo sapiens; procedure, shortened: as §1
NCI/ADR-RES = experiment: Growth inhibitory activity was determined against NCI/ADR-RES cancer cell line of Breast cancer; assay type: functional, Homo sapiens; conditions: Homo sapiens, NCI/ADR-RES; procedure, shortened: as §1
OVCAR-8 [11] = experiment: Growth inhibitory activity was determined against OVCAR-8 cancer cell lines of Ovarian cancer; assay type: functional; conditions: Homo sapiens; procedure, shortened: as §1
SN12C [12] = experiment: Growth inhibitory activity was determined against SN12C cancer cell line of renal cancer; assay type: functional; conditions: Homo sapiens; procedure, shortened: as §1
[13] = target: T1, M-phase inducer phosphatase 1 (Homo sapiens, UniProt P30304); experiment: (§2) Inhibitory activity tested against cell division cycle 25A (assay using fluorescein diphosphate (FDP) as substrate)
T1 sequence (P30304 whole entry): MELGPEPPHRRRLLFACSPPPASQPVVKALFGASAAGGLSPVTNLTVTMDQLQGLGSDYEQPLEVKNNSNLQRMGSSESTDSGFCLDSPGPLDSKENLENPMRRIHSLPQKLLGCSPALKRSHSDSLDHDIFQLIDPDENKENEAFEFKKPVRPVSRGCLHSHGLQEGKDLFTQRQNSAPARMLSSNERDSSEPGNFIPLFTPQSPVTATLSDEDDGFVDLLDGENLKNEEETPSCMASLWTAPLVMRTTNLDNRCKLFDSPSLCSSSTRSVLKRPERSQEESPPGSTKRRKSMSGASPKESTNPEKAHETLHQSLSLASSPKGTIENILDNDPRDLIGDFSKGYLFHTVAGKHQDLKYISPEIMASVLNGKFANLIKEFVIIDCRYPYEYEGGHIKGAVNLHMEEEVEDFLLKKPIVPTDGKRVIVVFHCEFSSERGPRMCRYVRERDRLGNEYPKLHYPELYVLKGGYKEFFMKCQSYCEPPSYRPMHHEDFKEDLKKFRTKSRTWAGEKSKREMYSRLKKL
Procedure, shortened: (§3)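 Recombinant human GST-Cdc25A fusion protein, each batch calibrated so that FDP was dephosphorylated linearly over 20 min. Fluorescein diphosphate was the substrate. Reactions ran 15 min at 25 °C in the dark and were stopped with sodium orthovanadate. IC50 came from at least two independent runs, each in triplicate.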

[14] = target: Receptor-type tyrosine-protein phosphatase C, CD45 (Homo sapiens) (UniProt P08575); experiment: Inhibitory activity tested against human CD45 (receptor-type tyrosine-protein phosphatase C)
[15] = target: T1, M-phase inducer phosphatase 1; experiment: (§4) Inhibitory activity tested against cell division cycle 25A (assay using p-nitro phenyl phosphate (pNPP) as substrate)
[16] = target: T2, M-phase inducer phosphatase 1 (Homo sapiens) (UniProt P30304); experiment: as §2
T2 sequence (whole entry): T1 sequence (P30304 whole entry)
Procedure, shortened: as §3, with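 “orthovanadate. Fluorescein monophosphate was read at 485 nm excitation and 530 nm emission.” for “orthovanadate.”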

[17] = target: Receptor-type tyrosine-protein phosphatase C, CD45 (Homo sapiens) (UniProt P08575); experiment: Inhibitory activity tested against human CD45 receptor-type tyrosine-protein phosphatase C
[18] = target: T2, M-phase inducer phosphatase 1 (Homo sapiens); experiment: as §4
[19] = substrate: C=C(CCCCC#N)[C@H]1CC[C@]2(C)[C@@H]([C@H](C)CCCC(C)C)CC[C@H]2[C@@H]1CC(=O)O; conditions: 0.625 uM
[20] = substrate: C=C(CCCCC#N)[C@H]1CC[C@]2(C)[C@@H]([C@H](C)CCCC(C)C)CC[C@H]2[C@@H]1CC(=O)O
[21] = substrate: C=C(CCCCC#N)[C@H]1CC[C@]2(C)[C@@H]([C@H](C)CCCC(C)C)CC[C@H]2[C@@H]1CC(=O)O; remark: listed apart in the source
[22] = substrate: C=C(CCCCC#N)[C@H]1CC[C@]2(C)[C@@H]([C@H](C)CCCC(C)C)CC[C@H]2[C@@H]1CC(=O)O; conditions: 2.5 uM
[23] = substrate: C=C(CCCCC#N)[C@H]1CC[C@]2(C)[C@@H]([C@H](C)CCCC(C)C)CC[C@H]2[C@@H]1CC(=O)O; conditions: 5 uM
[24] = substrate: C=C(CCCCC#N)[C@H]1CC[C@]2(C)[C@@H]([C@H](C)CCCC(C)C)CC[C@H]2[C@@H]1CC(=O)O; remark: listed apart in the source
[25] = substrate: C=C(CCCCC#N)[C@H]1CC[C@]2(C)[C@@H]([C@H](C)CCCC(C)C)CC[C@H]2[C@@H]1CC(=O)O; remark: listed apart in the source
[26] = substrate: C=C(CCCCC#N)[C@H]1CC[C@]2(C)[C@@H]([C@H](C)CCCC(C)C)CC[C@H]2[C@@H]1CC(=O)O; conditions: 1.25 uM

Sequence of Receptor-type tyrosine-protein phosphatase C, CD45 (Homo sapiens) (P08575 whole entry, looked up): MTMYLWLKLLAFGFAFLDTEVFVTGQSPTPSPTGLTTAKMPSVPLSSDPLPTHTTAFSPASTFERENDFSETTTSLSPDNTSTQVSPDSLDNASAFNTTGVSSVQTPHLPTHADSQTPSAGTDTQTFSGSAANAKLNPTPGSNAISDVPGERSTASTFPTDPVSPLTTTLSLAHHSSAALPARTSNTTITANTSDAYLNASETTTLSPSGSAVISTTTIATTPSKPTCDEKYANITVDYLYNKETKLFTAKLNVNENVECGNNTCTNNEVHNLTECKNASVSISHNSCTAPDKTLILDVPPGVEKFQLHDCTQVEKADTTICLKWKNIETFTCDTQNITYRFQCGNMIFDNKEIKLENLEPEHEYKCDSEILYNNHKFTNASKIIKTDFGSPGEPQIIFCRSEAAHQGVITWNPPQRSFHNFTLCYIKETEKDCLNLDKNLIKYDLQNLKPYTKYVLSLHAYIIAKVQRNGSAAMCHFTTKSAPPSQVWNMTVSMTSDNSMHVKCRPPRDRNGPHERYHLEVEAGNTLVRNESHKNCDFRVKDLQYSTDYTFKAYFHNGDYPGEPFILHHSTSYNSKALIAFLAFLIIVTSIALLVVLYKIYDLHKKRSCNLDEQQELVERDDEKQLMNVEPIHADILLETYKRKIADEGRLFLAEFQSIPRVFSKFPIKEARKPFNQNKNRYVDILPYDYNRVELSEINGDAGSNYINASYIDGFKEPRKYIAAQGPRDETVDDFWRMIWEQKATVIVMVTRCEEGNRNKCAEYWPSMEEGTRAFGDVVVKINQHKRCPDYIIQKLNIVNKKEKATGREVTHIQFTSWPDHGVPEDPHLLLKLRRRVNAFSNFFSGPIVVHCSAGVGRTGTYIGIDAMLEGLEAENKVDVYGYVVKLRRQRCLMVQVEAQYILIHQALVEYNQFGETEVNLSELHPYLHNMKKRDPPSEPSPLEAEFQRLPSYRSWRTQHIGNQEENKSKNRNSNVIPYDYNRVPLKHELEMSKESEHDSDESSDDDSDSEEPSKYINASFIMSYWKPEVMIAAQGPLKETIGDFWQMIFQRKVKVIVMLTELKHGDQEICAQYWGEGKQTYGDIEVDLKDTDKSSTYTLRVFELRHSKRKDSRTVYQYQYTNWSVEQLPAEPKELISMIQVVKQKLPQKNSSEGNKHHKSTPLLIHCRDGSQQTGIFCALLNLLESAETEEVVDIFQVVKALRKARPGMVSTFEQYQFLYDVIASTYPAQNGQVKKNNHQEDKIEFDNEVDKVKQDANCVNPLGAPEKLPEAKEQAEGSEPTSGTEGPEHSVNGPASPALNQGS

Molecule: CC(C)CCC[C@@H](C)[C@H]1CC[C@H]2[C@@H]3CC(=O)O[C@](C)(CCCCC#N)[C@H]3CC[C@]12C
GI50 (NCI-H23): 5.63 µM
GI50 (LOX IMVI): 5.35 µM
GI50 (PC-3): 5.51 µM
GI50 (HCC 2998): 4.71 µM
GI50 (HT-29 [1]): 4.05 µM
GI50 (SN12C [2]): 4.38 µM
GI50 (OVCAR-8 [3]): 5.19 µM
GI50 (NCI-H522): > 25 µM
GI50 (SK-MEL-5): 5.1 µM
GI50 (T47D): 4.92 µM
GI50 (COLO 205): 4.75 µM
GI50 (OVCAR-3 [4]): 4.73 µM
GI50 (786-0 [5]): 4.3 µM
GI50 (SF-539): 5.17 µM
GI50 (U-251): 5.04 µM
GI50 (UO-31 [6]): 0.47 µM
GI50 (BT-549 (Homo sapiens)): 5.89 µM
GI50 (A549): 5.51 µM
GI50 (SF-268): > 25 µM

Molecule: CC(C)CCCC(C)[C@H]1CC[C@H]2[C@H](CC(=O)O)[C@@H]([C@@]3(C)CC[C@@H](CC#N)O3)CC[C@]12C (stereo not given in full)
GI50 (NCI-H23): 5.75 µM
GI50 (786-0 [7]): 9.23 µM
GI50 (LOX IMVI): 6.23 µM
GI50 (PC-3): 7.77 µM
GI50 (HCC 2998): 5.1 µM
GI50 (HT-29 [8]): 5.52 µM
GI50 (UO-31 [9]): 15.3 µM
GI50 (OVCAR-3 [10]): 5.66 µM
GI50 (NCI-H522): 0.94 µM
GI50 (NCI/ADR-RES): 5.44 µM
GI50 (SK-MEL-5): 10.8 µM
GI50 (T47D): 8.41 µM
GI50 (OVCAR-8 [11]): 4.76 µM
GI50 (COLO 205): 5.26 µM
GI50 (SN12C [12]): 5.4 µM
GI50 (SF-539): 19.5 µM
GI50 (U-251): 6.01 µM
GI50 (BT-549 (Homo sapiens)): 5.05 µM
GI50 (A549): 8.25 µM
GI50 (SF-268): 2.86 µM

B1: M-phase inducer phosphatase 1 (Homo sapiens), P30304 (protein)
chain: T1 sequence (P30304 whole entry)
Vmax [19]: 4610
Km [20]: 23.1 µM
Km [21]: 37.4 µM
Vmax [22]: 3070
Vmax [23]: 632
Km [24]: 32.3 µM
Km [25]: 33.6 µM
Vmax [26]: 4260

Further molecules by falling GI50 (NCI-H23), results first:

GI50 (NCI-H23): 5.12 µM
GI50 (786-0 [7]): 11.5 µM
GI50 (PC-3): 7.36 µM
GI50 (HCC 2998): 6.33 µM
GI50 (HT-29 [8]): 7.77 µM
IC50 [16]: 2.2 µM
GI50 (OVCAR-8 [3]): 4.78 µM
GI50 (SK-MEL-5): 5.98 µM
GI50 (T47D): 8.39 µM
GI50 (COLO 205): 5.1 µM
GI50 (OVCAR-3 [4]): 6.64 µM
IC50 [17]: 12.2 µM
GI50 (U-251): 6.49 µM
IC50 [18]: 8.3 µM
GI50 (BT-549 (Homo sapiens)): 5.62 µM
GI50 (A549): 5.21 µM
Molecule: C=C(CCCCC#N)[C@H]1CC[C@]2(C)[C@@H]([C@H](C)CCCC(C)C)CC[C@H]2[C@@H]1CC(=O)O
GI50 (LOX IMVI): 4.92 µM
GI50 (UO-31 [9]): 9.41 µM
GI50 (NCI/ADR-RES): 5.66 µM
GI50 (SN12C [12]): 6.9 µM
GI50 (SF-539): 4.5 µM

GI50 (NCI-H23): 4.92 µM
IC50 [13]: 5.1 µM
GI50 (786-0 [7]): 8.44 µM
GI50 (PC-3): 7.21 µM
GI50 (HCC 2998): 4.43 µM
GI50 (HT-29 [8]): 7.76 µM
IC50 [14]: > 100 µM
GI50 (OVCAR-3 [10]): 5.78 µM
GI50 (NCI-H522): > 25 µM
GI50 (SK-MEL-5): 9.69 µM
GI50 (T47D): 7.3 µM
GI50 (OVCAR-8 [11]): 5.13 µM
GI50 (COLO 205): 6.13 µM
IC50 [15]: 11.6 µM
GI50 (U-251): 6.28 µM
GI50 (BT-549 (Homo sapiens)): 4.19 µM
GI50 (A549): 8.3 µM
Molecule: CC(C)CCC[C@@H](C)[C@H]1CC[C@H]2[C@@H]3CC(=O)O[C@](C)(CCCCC(=O)O)[C@H]3CC[C@]12C
GI50 (UO-31 [9]): 11 µM
GI50 (NCI/ADR-RES): 5.55 µM
GI50 (SN12C [12]): 8.3 µM
GI50 (SF-539): 14.6 µM
GI50 (SF-268): > 25 µM
